Results taken from ChEMBL document CHEMBL1125639, “Synthesis and resolution of (+-)-7-chloro-8-hydroxy-1-(3'-iodophenyl)-3-methyl-2,3,4,5-tetrahydro- 1H-3- benzazepine (TISCH): a high affinity and selective iodinated ligand for CNS D1 dopamine receptor” (J Med Chem, 1991).
Where “and” joins values, the source holds several entries; their conditions need not be identical. Identical values can stand only once.

What was measured:
[1] = Biodistribution ratio measured as the ratio of compound present in brain to that of blood at 4 hr after intravenous injection; assay type: ADME, organism-based; conditions: rat, brain / blood
Summary of the method: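 Male Sprague-Dawley rats (225-300 g) given 0.2 mL saline containing [125I]-labeled ligand (2-5 μCi, ~2200 Ci/mmol) via femoral vein under ether anesthesia; sacrificed at set times by cardiac excision. Brain and blood weighed and gamma-counted against diluted injectate; ratio taken from % dose/gram values, 3 rats per time point.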

Rattus norvegicus [2] = experiment: Biodistribution of compound in rats liver after an intravenous injection was measured at 4 hr; assay type: ADME, organism-based; conditions: in vivo
Summary of the method: (§1)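 Male Sprague-Dawley rats (225-300 g), free access to food and water. Under ether anesthesia, given 0.2 mL saline containing 125I-labelled ligand (2-5 μCi, ~2200 Ci/mmol) into the femoral vein. Killed by cardiac excision at set times. Organs removed, weighed and gamma-counted. % dose/organ is taken against diluted injectate aliquots, with blood and muscle assumed to be 7% and 40% of body weight. Mean of 3 rats ± std dev.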

Rattus norvegicus [3] = experiment: Biodistribution of compound in rats lung after an intravenous injection was measured at 30 min; assay type: ADME, organism-based; conditions: in vivo, 0.5 h; summary of the method: as §1
Rattus norvegicus [4] = experiment: Biodistribution of compound in rats heart after an intravenous injection was measured at 4 hr; assay type: ADME, organism-based; conditions: in vivo; summary of the method: as §1
Rattus norvegicus [5] = experiment: Biodistribution of compound in rats thyroid after an intravenous injection was measured at 30 min; assay type: ADME, organism-based, Thyroid gland; conditions: in vivo, 0.5 h
Summary of the method: (§2)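 Male Sprague-Dawley rats (225-300 g), free access to food and water; under ether anesthesia, 0.2 mL saline containing [125I]-labeled ligand (2-5 μCi, ~2200 Ci/mmol) injected into femoral vein; killed by cardiac excision under ether at set times. […] removed, weighed, gamma-counted; % dose/organ from comparison with diluted aliquots of injectate; mean of 3 rats ± std dev.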

Rattus norvegicus [6] = experiment: Biodistribution of compound in rats kidney after an intravenous injection was measured at 4 hr; assay type: ADME, organism-based; conditions: in vivo; summary of the method: as §1
Rattus norvegicus [7] = experiment: Biodistribution of compound in rats kidney after an intravenous injection was measured at 1 hr; assay type: ADME, organism-based; conditions: in vivo; summary of the method: as §1
Rattus norvegicus [8] = experiment: Biodistribution of compound in rats muscle after an intravenous injection was measured at 30 min; assay type: ADME, organism-based, Muscle tissue; conditions: in vivo, 0.5 h; summary of the method: as §1
Rattus norvegicus [9] = experiment: Biodistribution of compound in rats thyroid after an intravenous injection was measured at 24 hr; assay type: ADME, organism-based, Thyroid gland; conditions: in vivo; summary of the method: as §2
Rattus norvegicus [10] = experiment: Biodistribution of compound in rats liver after an intravenous injection was measured at 30 min; assay type: ADME, organism-based; conditions: in vivo, 0.5 h; summary of the method: as §1
Rattus norvegicus [11] = experiment: Biodistribution of compound in rats kidney after an intravenous injection was measured at 30 min; assay type: ADME, organism-based; conditions: in vivo, 0.5 h; summary of the method: as §1
Rattus norvegicus [12] = experiment: Biodistribution of compound in rats blood after an intravenous injection was measured at 2 min; assay type: ADME, organism-based; conditions: in vivo; summary of the method: as §1
Rattus norvegicus [13] = experiment: Biodistribution of compound in rats lung after an intravenous injection was measured at 2 min; assay type: ADME, organism-based; conditions: in vivo; summary of the method: as §1
Rattus norvegicus [14] = experiment: Biodistribution of compound in rats heart after an intravenous injection was measured at 2 min; assay type: ADME, organism-based; conditions: in vivo; summary of the method: as §1
Rattus norvegicus [15] = experiment: Biodistribution of compound in rats kidney after an intravenous injection was measured at 2 min; assay type: ADME, organism-based; conditions: in vivo; summary of the method: as §1
Rattus norvegicus [16] = experiment: Regional brain distribution of compound in rats striatum after an intravenous injection was measured at 1 hr; assay type: ADME, organism-based; conditions: in vivo
Summary of the method: (§3)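 After femoral-vein injection of [125I]-labeled ligand (2-5 μCi, ~2200 Ci/mmol, 0.2 mL saline, ether anesthesia) into male Sprague-Dawley rats (225-300 g), brains were dissected into cortex, striatum and cerebellum, weighed and gamma-counted. % dose/gram calculated against diluted initial dose; regional ratio = % dose/gram of region divided by that of cerebellum.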

Rattus norvegicus [17] = experiment: Biodistribution of compound in rats heart after an intravenous injection was measured at 1 hr; assay type: ADME, organism-based; conditions: in vivo; summary of the method: as §1
Rattus norvegicus [18] = experiment: Biodistribution of compound in rats blood after an intravenous injection was measured at 1 hr; assay type: ADME, organism-based; conditions: in vivo; summary of the method: as §1
Rattus norvegicus [19] = experiment: Biodistribution of compound in rats blood after an intravenous injection was measured at 4 hr; assay type: ADME, organism-based; conditions: in vivo; summary of the method: as §1
Rattus norvegicus [20] = experiment: Regional brain distribution of compound in rats cerebellum after an intravenous injection was measured at 1 hr; assay type: ADME, organism-based; conditions: in vivo; summary of the method: as §3
Rattus norvegicus [21] = experiment: Biodistribution of compound in rats liver after an intravenous injection was measured at 1 hr; assay type: ADME, organism-based; conditions: in vivo; summary of the method: as §1
Rattus norvegicus [22] = experiment: Biodistribution of compound in rats blood after an intravenous injection was measured at 30 min; assay type: ADME, organism-based; conditions: in vivo, 0.5 h; summary of the method: as §1
Rattus norvegicus [23] = experiment: Regional brain distribution of compound in rats cerebellum after an intravenous injection was measured at 30 min; assay type: ADME, organism-based; conditions: in vivo, 0.5 h; summary of the method: as §3
Rattus norvegicus [24] = experiment: Biodistribution of compound in rats liver after an intravenous injection was measured at 24 hr; assay type: ADME, organism-based; conditions: in vivo; summary of the method: as §1
[25] = Ratio of regional brain distribution in striatum to that of cerebellum at 2 min after intravenous injection; assay type: functional; summary of the method: as §3
Rattus norvegicus [26] = experiment: Biodistribution of compound in rats brain after an intravenous injection was measured at 4 hr; assay type: ADME, organism-based; conditions: in vivo
Summary of the method: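 Rats (male Sprague-Dawley, 225-300 g) given the 125I ligand (2-5 μCi, ~2200 Ci/mmol) in 0.2 mL saline via the femoral vein under ether anesthesia, then killed at set times. Whole brain removed, weighed and gamma-counted. % dose/organ is taken against diluted injectate aliquots. Mean of 3 rats ± std dev.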

Rattus norvegicus [27] = experiment: Biodistribution of compound in rats lung after an intravenous injection was measured at 4 hr; assay type: ADME, organism-based; conditions: in vivo; summary of the method: as §1
Rattus norvegicus [28] = experiment: Biodistribution of compound in rats spleen after an intravenous injection was measured at 1 hr; assay type: ADME, organism-based; conditions: in vivo; summary of the method: as §1
Rattus norvegicus [29] = experiment: Biodistribution of compound in rats heart after an intravenous injection was measured at 30 min; assay type: ADME, organism-based; conditions: in vivo, 0.5 h; summary of the method: as §1

Kp at 4 h [1]: 5.23 | Biodistribution (Rattus norvegicus [2]): 7.638 | Biodistribution (Rattus norvegicus [3]): 1.24 | Biodistribution (Rattus norvegicus [4]): 0.014 | Biodistribution (Rattus norvegicus [5]): 0.042 and 0.042% | Biodistribution (Rattus norvegicus [6]): 0.476 | Biodistribution (Rattus norvegicus [7]): 0.883 | Biodistribution (Rattus norvegicus [8]): 9.3 | Biodistribution (Rattus norvegicus [9]): 0.268 | Biodistribution (Rattus norvegicus [10]): 11.45 | Biodistribution (Rattus norvegicus [11]): 0.945 | Biodistribution (Rattus norvegicus [12]): 3.28 | Biodistribution (Rattus norvegicus [13]): 10.18 | Biodistribution (Rattus norvegicus [14]): 1.14 | Biodistribution (Rattus norvegicus [15]): 4.92 | Biodistribution (Rattus norvegicus [16]): 1.455 | Biodistribution (Rattus norvegicus [17]): 0.088 | Biodistribution (Rattus norvegicus [18]): 0.847 | Biodistribution (Rattus norvegicus [19]): 0.254 | Biodistribution (Rattus norvegicus [20]): 0.129 | Biodistribution (Rattus norvegicus [21]): 9.814 | Biodistribution (Rattus norvegicus [22]): 0.773 | Biodistribution (Rattus norvegicus [23]): 0.248 | Biodistribution (Rattus norvegicus [24]): 3.84 | Biodistribution (Rattus norvegicus [26]): 0.102 | Biodistribution (Rattus norvegicus [27]): 0.122 | Biodistribution (Rattus norvegicus [28]): 0.123 | Biodistribution (Rattus norvegicus [29]): 0.137
SMILES: CN1CCc2cc(Cl)c(O)cc2[C@@H](c2cccc(I)c2)C1
Ratio [25]: 1.28
